Measurements as given in ChEMBL document CHEMBL1153609, “Synthesis and cytotoxic activity of alpha-santonin derivatives” (Eur J Med Chem, 2009).

What was measured:
SF-295 = test: Cytotoxicity against human SF295 cells after 72 hrs by MTT assay; type: functional, cell-based; details: SF-295, 72 h
Procedure, shortened: (§1)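 Cells kept in RPMI-1640 with 10% FBS, 2 mM glutamine, penicillin/streptomycin, at 37 °C under 5% CO2. Seeded at 10^5 cells/well (adherent) or 0.5×10^5 cells/well (suspension). After 24 h, compounds in DMSO (0.09–25 μg/mL) added for 72 h; doxorubicin positive control. Medium then replaced with 0.5 mg/mL MTT for 3 h, formazan dissolved in DMSO, absorbance read at 595 nm as % of control; IC50 derived.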

HL-60 = test: Cytotoxicity against human HL60 cells after 72 hrs by MTT assay; type: functional, cell-based; details: HL-60, 72 h; procedure, shortened: as §1
HCT-8 = test: Cytotoxicity against human HCT8 cells after 72 hrs by MTT assay; type: functional, cell-based; details: HCT-8, 72 h; procedure, shortened: as §1
MDA-MB-435 = test: Cytotoxicity against human MDA-MB-435 cells after 72 hrs by MTT assay; type: functional, cell-based; details: MDA-MB-435, 72 h; procedure, shortened: as §1
UACC-257 = test: Cytotoxicity against human UACC257 cells after 72 hrs by MTT assay; type: functional, cell-based; details: UACC-257, 72 h; procedure, shortened: as §1
A549 = test: Cytotoxicity against human A549 cells after 72 hrs by MTT assay; type: functional, cell-based; details: A549, 72 h; procedure, shortened: as §1
OVCAR-8 = test: Cytotoxicity against human OVCAR8 cells after 72 hrs by MTT assay; type: functional, cell-based; details: OVCAR-8, 72 h; procedure, shortened: as §1
A704 = test: Cytotoxicity against human A704 cells after 72 hrs by MTT assay; type: functional, cell-based; details: A704, 72 h; procedure, shortened: as §1
PC-3 = test: Cytotoxicity against human PC3 cells after 72 hrs by MTT assay; type: functional, cell-based; details: PC-3, 72 h; procedure, shortened: as §1
PBMC = test: Cytotoxicity against human PBMC cells after 72 hrs by alamar blue assay; type: cell-based
Procedure, shortened: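 PBMC came from heparinized blood of healthy non-smoking donors and were isolated by Ficoll-Hypaque density gradient. Cultured in RPMI-1640 with 20% FBS, glutamine and antibiotics, with 2% phytohemagglutinin. Plated at 3×10^5 cells/well; after 24 h, compounds in DMSO (0.09–25 μg/mL) added for 72 h; doxorubicin positive control. Resazurin added 24 h before end; absorbance read at 570 and 595 nm as % of control.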

`CC1=C2[C@H]3OC(=O)[C@@H](C)[C@@H]3CC[C@@](C)(O)[C@@H]2CC1=O` gave an IC50 (SF-295) greater than 100 µM, an IC50 (HL-60) greater than 100 µM and an IC50 (HCT-8) greater than 100 µM. For the same compound, the IC50 (MDA-MB-435) was greater than 100 µM, the IC50 (UACC-257) was greater than 100 µM and the IC50 (A549) was greater than 100 µM. It also gave an IC50 (OVCAR-8) greater than 100 µM, an IC50 (A704) greater than 100 µM and an IC50 (PC-3) greater than 100 µM.

`CC1=C2[C@H]3OC(=O)[C@](C)([Se]c4ccccc4)[C@@H]3CC[C@@]2(C)C=CC1=O` showed an IC50 (SF-295) greater than 100 µM, an IC50 (HL-60) greater than 100 µM and an IC50 (HCT-8) greater than 100 µM. The IC50 (MDA-MB-435) was greater than 100 µM, the IC50 (UACC-257) was greater than 100 µM and the IC50 (A549) was greater than 100 µM. The IC50 (OVCAR-8) was greater than 100 µM, the IC50 (A704) was greater than 100 µM and the IC50 (PC-3) was greater than 100 µM.

In the case of `CC(=O)O[C@]1(C)CC[C@H]2[C@H](C)C(=O)O[C@@H]2C2=C(C)C(=O)C[C@H]21`, the IC50 (SF-295) is reported as greater than 100 µM, the IC50 (HL-60) is reported as greater than 100 µM and the IC50 (HCT-8) is reported as greater than 100 µM. For the same compound, the IC50 (MDA-MB-435) was greater than 100 µM, the IC50 (UACC-257) was greater than 100 µM and the IC50 (A549) was greater than 100 µM. For the same compound, the IC50 (OVCAR-8) was greater than 100 µM, the IC50 (A704) was greater than 100 µM and the IC50 (PC-3) was greater than 100 µM.

Work on `C=C1C(=O)O[C@@H]2C3=C(C)C(=O)C=C[C@]3(C)CC[C@@H]12` yielded an IC50 (SF-295) of 2.7 µM, an IC50 (HL-60) of 1.14 µM and an IC50 (HCT-8) of 2.92 µM. It also gave an IC50 (MDA-MB-435) of 6.74 µM, an IC50 (UACC-257) of 6.05 µM and an IC50 (A549) of 13.4 µM. For the same compound, the IC50 (OVCAR-8) was 6.94 µM, the IC50 (A704) was 10.1 µM and the IC50 (PC-3) was 13 µM. It also gave an IC50 (PBMC) of 3.23 µM.

In the case of `C=C1C(=O)O[C@@H]2C3=C(C)C(=O)C[C@H]3[C@](C)(OC(C)=O)CC[C@@H]12`, the IC50 (SF-295) is reported as 3.06 µM, the IC50 (HL-60) is reported as 1.6 µM and the IC50 (HCT-8) is reported as 0.36 µM. For the same compound, the IC50 (MDA-MB-435) was 8.84 µM, the IC50 (UACC-257) was 7.76 µM and the IC50 (A549) was 10.2 µM. The IC50 (OVCAR-8) was 8.67 µM, the IC50 (A704) was 9.24 µM and the IC50 (PC-3) was 14.4 µM. For the same compound, the IC50 (PBMC) was 13.5 µM.

Work on `CC1=C2[C@H]3OC(=O)[C@@H](C)[C@@H]3CC[C@@](C)(O)[C@@H]2C[C@@H]1O` yielded an IC50 (SF-295) greater than 100 µM, an IC50 (HL-60) greater than 100 µM and an IC50 (HCT-8) greater than 100 µM. For the same compound, the IC50 (MDA-MB-435) was greater than 100 µM, the IC50 (UACC-257) was greater than 100 µM and the IC50 (A549) was greater than 100 µM. It also gave an IC50 (OVCAR-8) greater than 100 µM, an IC50 (A704) greater than 100 µM and an IC50 (PC-3) greater than 100 µM.

`CC(=O)O[C@]1(C)CC[C@H]2[C@H](C)C(=O)O[C@@H]2C2=C(C)[C@@H](O)C[C@H]21` gave an IC50 (SF-295) greater than 100 µM, an IC50 (HL-60) greater than 100 µM and an IC50 (HCT-8) greater than 100 µM. For the same compound, the IC50 (MDA-MB-435) was greater than 100 µM, the IC50 (UACC-257) was greater than 100 µM and the IC50 (A549) was greater than 100 µM. The IC50 (OVCAR-8) was greater than 100 µM, the IC50 (A704) was greater than 100 µM and the IC50 (PC-3) was greater than 100 µM.

Compound `C=C1C(=O)O[C@H]2[C@H]1CC[C@]1(C)C3(C)C(=O)C=CC231` (some centres not stated) has an IC50 (SF-295) of 2.15 µM, an IC50 (HL-60) of 2.3 µM and an IC50 (HCT-8) of 1.96 µM. It also gave an IC50 (MDA-MB-435) of 4.57 µM, an IC50 (UACC-257) of 4.87 µM and an IC50 (A549) of 14.5 µM. The IC50 (OVCAR-8) was 3.88 µM, the IC50 (A704) was 3.61 µM and the IC50 (PC-3) was 5.07 µM. It also gave an IC50 (PBMC) of 13.4 µM.

`COc1cccc2c1C(=O)c1c(O)c3c(c(O)c1C2=O)C[C@@](O)(C(=O)CO)C[C@@H]3O[C@H]1C[C@H](N)[C@H](O)[C@H](C)O1` [DOXORUBICIN] showed an IC50 (SF-295) of 0.48 µM, an IC50 (HL-60) of 0.04 µM and an IC50 (HCT-8) of 0.02 µM. It also gave an IC50 (MDA-MB-435) of 0.96 µM, an IC50 (UACC-257) of 0.6 µM and an IC50 (A549) of 0.72 µM. It also gave an IC50 (OVCAR-8) of 0.51 µM, an IC50 (A704) of 2 µM and an IC50 (PC-3) of 1.32 µM. It also gave an IC50 (PBMC) of 1.77 µM.

In the case of `CC(C)=C1CC[C@H]2[C@H](C)C(=O)O[C@@H]2/C1=C\CC(=O)O` [ISOFOTOSANTONIC ACID], the IC50 (SF-295) is reported as greater than 100 µM, the IC50 (HL-60) is reported as greater than 100 µM and the IC50 (HCT-8) is reported as greater than 100 µM. For the same compound, the IC50 (MDA-MB-435) was greater than 100 µM, the IC50 (UACC-257) was greater than 100 µM and the IC50 (A549) was greater than 100 µM. For the same compound, the IC50 (OVCAR-8) was greater than 100 µM, the IC50 (A704) was greater than 100 µM and the IC50 (PC-3) was greater than 100 µM.

In the case of `C[C@@H]1C(=O)O[C@H]2[C@H]1CC[C@]1(C)C3(C)C(=O)C=CC231` (some centres not stated) [LUMISANTONIN], the IC50 (SF-295) is reported as 68.8 µM, the IC50 (HL-60) is reported as 80.2 µM and the IC50 (HCT-8) is reported as 59.2 µM. It also gave an IC50 (MDA-MB-435) of 91.5 µM, an IC50 (UACC-257) greater than 100 µM and an IC50 (A549) of 69.4 µM. The IC50 (OVCAR-8) was 49.8 µM, the IC50 (A704) was 85.4 µM and the IC50 (PC-3) was 66.5 µM.

Compound `CC1=C2[C@H]3OC(=O)[C@@H](C)[C@@H]3CC[C@@]2(C)C=CC1=O` [SANTONIN] has an IC50 (SF-295) greater than 100 µM, an IC50 (HL-60) greater than 100 µM and an IC50 (HCT-8) greater than 100 µM. For the same compound, the IC50 (MDA-MB-435) was greater than 100 µM, the IC50 (UACC-257) was greater than 100 µM and the IC50 (A549) was greater than 100 µM. It also gave an IC50 (OVCAR-8) greater than 100 µM, an IC50 (A704) greater than 100 µM and an IC50 (PC-3) greater than 100 µM.
